Test results: ChEMBL document CHEMBL5030505, “Assessment of NR4A Ligands That Directly Bind and Modulate the Orphan Nuclear Receptor Nurr1” (J Med Chem, 2020)
Calls of active or inactive are those of the source. No cut-off for these calls is given here.

What was measured:
Type in all cases: cell-based
[1] = target: Nuclear receptor subfamily 4 group A member 2 (Homo sapiens) (UniProt P43354); experiment: Modulation of full length human Nurr1 expressed in HEK293T cells co-transfected with luciferase reporter plasmid harboring NBRE response element assessed as increase in luciferase activity incubated for 18 hrs by luciferase-reporter gene assay; conditions: filed as modulator, dose 0.002-200 µM
Sequence of Nuclear receptor subfamily 4 group A member 2 (Homo sapiens) (P43354 whole entry, the tested form may be a part): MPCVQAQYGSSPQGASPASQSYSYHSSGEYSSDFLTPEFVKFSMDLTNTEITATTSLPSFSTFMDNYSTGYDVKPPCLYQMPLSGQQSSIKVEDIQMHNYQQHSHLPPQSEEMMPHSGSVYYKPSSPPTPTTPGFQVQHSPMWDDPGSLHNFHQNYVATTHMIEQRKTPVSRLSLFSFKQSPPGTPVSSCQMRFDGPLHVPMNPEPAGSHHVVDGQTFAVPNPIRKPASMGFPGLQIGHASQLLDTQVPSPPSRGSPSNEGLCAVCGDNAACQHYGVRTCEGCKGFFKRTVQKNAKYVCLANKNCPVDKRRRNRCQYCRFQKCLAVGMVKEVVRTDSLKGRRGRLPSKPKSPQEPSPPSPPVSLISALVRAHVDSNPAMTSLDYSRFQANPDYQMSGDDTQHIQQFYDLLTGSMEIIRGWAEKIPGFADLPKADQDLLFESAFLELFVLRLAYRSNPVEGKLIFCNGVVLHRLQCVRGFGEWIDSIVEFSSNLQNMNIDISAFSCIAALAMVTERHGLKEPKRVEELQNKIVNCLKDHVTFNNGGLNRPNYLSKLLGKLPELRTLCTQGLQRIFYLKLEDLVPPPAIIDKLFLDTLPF
Method in brief: (§1)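 Full-length Nurr1 plasmid, alone (2 μg) or 1 μg plus full-length RXRα (1 μg), cotransfected with 3xNBRE- or 3xNurRE-luciferase reporter (6 μg) using Lipofectamine 2000, 18 h. Cells replated at 10,000/well for 4 h. Four ligand concentrations, or vehicle (water, ethanol or DMSO), added in quadruplicate for 18 h. Luciferase read. Fold change vs vehicle, mean ± s.e.m., one-way ANOVA vs vehicle.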

[2] = target: Nuclear receptor subfamily 4 group A member 2 (Homo sapiens) (UniProt P43354); experiment: Modulation of full length human Nurr1 expressed in PC12 cells co-transfected with RXRalpha and luciferase reporter plasmid harboring NBRE response element assessed as increase in luciferase activity incubated for 18 hrs by luciferase-reporter gene assay; conditions: PC-12, filed as modulator, dose 0.0002-200 µM
Method in brief: (§2)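 PC12 cells were grown at 37°C and 5% CO2 in […] medium with 15% horse serum and 2.5% FBS. They were transfected with full-length Nurr1 (1 μg) plus full-length RXRα (1 μg) and 3xNBRE- or 3xNurRE-luciferase reporter (6 μg) for 18 h, then replated at 10,000 cells/well for 4 h. Ligand or vehicle (water, ethanol or DMSO) was added in quadruplicate for 18 h. Luminescence was read as fold change over vehicle. Results are mean ± s.e.m., n=4, from 2 independent experiments, analysed by one-way ANOVA against vehicle.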

[3] = target: Nuclear receptor subfamily 4 group A member 2 (Homo sapiens) (UniProt P43354); experiment: Modulation of full length human Nurr1 expressed in SKNBE(2) cells co-transfected with luciferase reporter plasmid harboring NurRE response element assessed as increase in luciferase activity incubated for 18 hrs by luciferase-reporter gene assay; conditions: SKNBE2, filed as modulator, dose 0.002-200 µM
[4] = target: Nuclear receptor subfamily 4 group A member 2 (Homo sapiens) (UniProt P43354); experiment: Modulation of full length human Nurr1 expressed in PC12 cells co-transfected with luciferase reporter plasmid harboring NurRE response element assessed as increase in luciferase activity incubated for 18 hrs by luciferase-reporter gene assay; conditions: PC-12, filed as modulator, dose 0.002-200 µM
Method in brief: (§3)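 Here PC12 cells (FK-12 medium, 15% horse serum, 2.5% FBS, 37°C, 5% CO2) received full-length Nurr1 (2 μg) without RXRα, plus 3xNBRE- or 3xNurRE-luciferase reporter (6 μg), for 18 h. Cells were replated at 10,000/well for 4 h, then treated with ligand or vehicle in quadruplicate for 18 h. Luciferase luminescence was normalized to vehicle-treated cells. Results are mean ± s.e.m. (n=4) from 2 independent experiments, with one-way ANOVA against vehicle.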

HEK293T = experiment: Modulation of Gal4-fused VP16 expressed in HEK293T cells co-transfected with UAS repoter gene assessed as increase in luciferase activity at 0.02 to 200 uM incubated for 18 hrs by luciferase reporter gene assay; conditions: Human alphaherpesvirus 2, filed as modulator, dose 0.02-200 µM
Method in brief: (§4)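 Cells in 10-cm dishes were transfected with Gal4-VP16 expression plasmid (2 μg) plus 5xUAS-luciferase reporter (2 μg) for 18 h. They were replated at 10,000 cells/well for 4 h, then given ligand or vehicle (water, ethanol or DMSO) in quadruplicate for 18 h. Luciferase was read with Britelite Plus. Fold change is versus vehicle-treated cells, with one-way ANOVA versus vehicle.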

[5] = target: Nuclear receptor subfamily 4 group A member 2 (Homo sapiens) (UniProt P43354); experiment: Modulation of full length human Nurr1 expressed in SKNBE(2) cells co-transfected with RXRalpha and luciferase reporter plasmid harboring NurRE response element assessed as increase in luciferase activity incubated for 18 hrs by luciferase-reporter gene assay; conditions: SKNBE2, filed as modulator, dose 0.0002-200 µM
Method in brief: (§5)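 SK-N-BE(2)-C cells were kept in 1:1 EMEM/F12 with 10% FBS at 37°C and 5% CO2. They were cotransfected with full-length Nurr1 (1 μg), full-length RXRα (1 μg) and 3xNBRE- or 3xNurRE-luc reporter (6 μg) for 18 h, replated at 10,000 cells/well for 4 h, and then treated with ligand or vehicle in quadruplicate for 18 h. The readout was luciferase luminescence as fold over vehicle, reported as mean ± s.e.m. (n=4) from 2 independent experiments, one-way ANOVA.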

PC-12 [6] = experiment: Cytotoxicity in rat PC-12 cells assessed as reduction in cell viability at 0.02 to 200 uM incubated for 18 hrs by Cell Titer-Glo assay; conditions: pc-12, 18 h, dose 0.02-200 µM
Method in brief: (§6)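 Cells seeded at 1.5 million per 10-cm dish. Next day they were replated at 10,000 cells/well and rested 4 h. Ligand or vehicle (water, ethanol or DMSO, by ligand) was added in dose-response format in quadruplicate. After 18 h, viability was read by CellTiter-Glo luminescence. Data are mean ± s.e.m., generally representative of 2 independent experiments. One-way ANOVA versus vehicle.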

HEK-293T = experiment: Cytotoxicity in human HEK293T cells assessed as reduction in cell viability at 0.02 to 200 uM incubated for 18 hrs by Cell Titer-Glo assay; conditions: dose 0.02-200 µM; method in brief: as §6
[7] = target: Nuclear receptor subfamily 4 group A member 2 (Homo sapiens) (UniProt P43354); experiment: Modulation of full length human Nurr1 expressed in PC12 cells co-transfected with RXRalpha and luciferase reporter plasmid harboring NurRE response element assessed as increase in luciferase activity incubated for 18 hrs by luciferase-reporter gene assay; conditions: PC-12, filed as modulator, dose 0.0002-200 µM; method in brief: as §2
SKNBE2 = experiment: Modulation of Gal4-fused VP16 expressed in SKNBE(2) cells co-transfected with UAS repoter gene assessed as increase in luciferase activity at 0.02 to 200 uM incubated for 18 hrs by luciferase reporter gene assay; conditions: Human alphaherpesvirus 2, filed as modulator, dose 0.02-200 µM; method in brief: as §4
PC-12 [8] = experiment: Modulation of Gal4-fused VP16 expressed in PC12 cells co-transfected with UAS repoter gene assessed as increase in luciferase activity at 0.02 to 200 uM incubated for 18 hrs by luciferase reporter gene assay; conditions: Human alphaherpesvirus 2, filed as modulator, dose 0.02-200 µM; method in brief: as §4
[9] = target: Nuclear receptor subfamily 4 group A member 2 (Homo sapiens) (UniProt P43354); experiment: Modulation of full length human Nurr1 expressed in PC12 cells co-transfected with luciferase reporter plasmid harboring NBRE response element assessed as increase in luciferase activity incubated for 18 hrs by luciferase-reporter gene assay; conditions: PC-12, filed as modulator, dose 0.002-200 µM; method in brief: as §3
[10] = target: Nuclear receptor subfamily 4 group A member 2 (Homo sapiens) (UniProt P43354); experiment: Modulation of full length human Nurr1 expressed in HEK293T cells co-transfected with RXRalpha and luciferase reporter plasmid harboring NurRE response element assessed as increase in luciferase activity incubated for 18 hrs by luciferase-reporter gene assay; conditions: filed as modulator, dose 0.0002-200 µM; method in brief: as §1
SK-N-BE(2) = experiment: Cytotoxicity in human SKNBE2 cells assessed as reduction in cell viability at 0.02 to 200 uM incubated for 18 hrs by Cell Titer-Glo assay; conditions: dose 0.02-200 µM; method in brief: as §6
[11] = target: Nuclear receptor subfamily 4 group A member 2 (Homo sapiens) (UniProt P43354); experiment: Modulation of full length human Nurr1 expressed in HEK293T cells co-transfected with RXRalpha and luciferase reporter plasmid harboring NBRE response element assessed as increase in luciferase activity incubated for 18 hrs by luciferase-reporter gene assay; conditions: filed as modulator, dose 0.0002-200 µM; method in brief: as §1
[12] = target: Nuclear receptor subfamily 4 group A member 2 (Homo sapiens) (UniProt P43354); experiment: Modulation of full length human Nurr1 expressed in SKNBE(2) cells co-transfected with luciferase reporter plasmid harboring NBRE response element assessed as increase in luciferase activity incubated for 18 hrs by luciferase-reporter gene assay; conditions: SKNBE2, filed as modulator, dose 0.002-200 µM
[13] = target: Nuclear receptor subfamily 4 group A member 2 (Homo sapiens) (UniProt P43354); experiment: Modulation of full length human Nurr1 expressed in SKNBE(2) cells co-transfected with RXRalpha and luciferase reporter plasmid harboring NBRE response element assessed as increase in luciferase activity incubated for 18 hrs by luciferase-reporter gene assay; conditions: SKNBE2, filed as modulator, dose 0.0002-200 µM; method in brief: as §5
[14] = target: Nuclear receptor subfamily 4 group A member 2 (Homo sapiens) (UniProt P43354); experiment: Modulation of full length human Nurr1 expressed in HEK293T cells co-transfected with luciferase reporter plasmid harboring NurRE response element assessed as increase in luciferase activity incubated for 18 hrs by luciferase-reporter gene assay; conditions: filed as modulator, dose 0.002-200 µM; method in brief: as §1

COc1ccc(-c2cc3onc(-c4ccccc4)c3c(=O)n2C)cc1
Activity [1]: Dose-Dependent Effect
Activity [2]: Dose-Dependent Effect
Activity [3]: Dose-Dependent Effect
Activity [4]: Dose-Dependent Effect
Activity (HEK293T): Active
Activity [5]: Dose-Dependent Effect
Activity (PC-12 [6]): Non-Toxic
Activity (HEK-293T): Non-Toxic
Activity [7]: Dose-Dependent Effect
Activity (SKNBE2): Active
Activity (PC-12 [8]): Active
Activity [9]: Dose-Dependent Effect
Activity [10]: Dose-Dependent Effect
Activity (SK-N-BE(2)): Non-Toxic
Activity [11]: Dose-Dependent Effect
Activity [12]: Dose-Dependent Effect
Activity [13]: Dose-Dependent Effect
Activity [14]: Dose-Dependent Effect
